Legend:
[1] = target: T1, Nuclear receptor subfamily 1 group I member 3 (Homo sapiens, UniProt Q14994); assay: Agonist activity at human CAR transfected in human HepG2 cells cotransfected with CYP2B6 incubated for 23 hrs by luciferase reported gene assay; format: cell-based
T1 sequence (Q14994 whole entry): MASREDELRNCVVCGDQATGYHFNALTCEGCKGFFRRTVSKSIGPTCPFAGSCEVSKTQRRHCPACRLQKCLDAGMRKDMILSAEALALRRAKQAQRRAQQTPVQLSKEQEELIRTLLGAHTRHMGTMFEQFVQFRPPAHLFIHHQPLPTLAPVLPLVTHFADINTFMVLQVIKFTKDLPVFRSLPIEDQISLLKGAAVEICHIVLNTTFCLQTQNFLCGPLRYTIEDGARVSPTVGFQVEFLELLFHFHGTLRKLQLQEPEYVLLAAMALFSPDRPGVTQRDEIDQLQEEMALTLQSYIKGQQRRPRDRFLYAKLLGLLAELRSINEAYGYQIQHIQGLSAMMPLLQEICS
Method in brief: (§1)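 qHTS luciferase reporter assay in a double-stable HepG2-CYP2B6-hCAR line. EC50 and Emax (fold luciferase signal over vehicle/basal) derived by nonlinear regression; Emax/EC50 ratio computed from these. Mean ± SEM of at least three independent experiments in quadruplicate.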

[2] = target: T1, Nuclear receptor subfamily 1 group I member 3; assay: Ratio of Emax to EC50 for agonist activity at human CAR transfected in human HepG2 cells cotransfected with CYP2B6 by luciferase reporter gene assay; format: cell-based; method in brief: as §1
[3] = target: T2, Nuclear receptor subfamily 1 group I member 2 (Homo sapiens, UniProt O75469); assay: Agonist activity at human PXR transfected in human HepG2 cells cotransfected with CYP3A4 incubated for 23 hrs by luciferase reporter gene assay; format: cell-based
T2 sequence (O75469 whole entry): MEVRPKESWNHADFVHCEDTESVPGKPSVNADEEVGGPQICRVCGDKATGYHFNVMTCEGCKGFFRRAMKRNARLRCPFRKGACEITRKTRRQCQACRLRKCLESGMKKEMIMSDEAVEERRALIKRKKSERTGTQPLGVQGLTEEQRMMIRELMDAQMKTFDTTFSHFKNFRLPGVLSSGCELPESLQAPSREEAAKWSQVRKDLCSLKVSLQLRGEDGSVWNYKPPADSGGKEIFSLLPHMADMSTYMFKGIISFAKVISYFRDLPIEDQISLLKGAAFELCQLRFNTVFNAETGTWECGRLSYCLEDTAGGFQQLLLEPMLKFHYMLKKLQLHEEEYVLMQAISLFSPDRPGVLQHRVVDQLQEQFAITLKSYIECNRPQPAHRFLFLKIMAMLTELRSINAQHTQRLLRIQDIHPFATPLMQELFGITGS

[4] = target: T2, Nuclear receptor subfamily 1 group I member 2; assay: Ratio of Emax to EC50 for agonist activity at human PXR transfected in human HepG2 cells cotransfected with CYP3A4 by luciferase reporter gene assay; format: cell-based
[5] = target: T1, Nuclear receptor subfamily 1 group I member 3; assay: Agonist activity at human CAR in human primary hepatocytes assessed as increase in CYP2B6 gene expression incubated for 24 hrs by RT-PCR analysis; format: cell-based
Method in brief: (§2)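 Hepatocytes from human liver donor HL-#151, treated with test compound at 0.5, 1 and 5 μM or vehicle; CITCO (0.5–5 μM), PB (1 mM) and RIF (10 μM) as references. CYP2B6 and CYP3A4 mRNA measured by RT-PCR and normalized to vehicle control. Mean ± SD of three independent experiments.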

[6] = target: T2, Nuclear receptor subfamily 1 group I member 2; assay: Agonist activity at human PXR in human primary hepatocytes assessed as slight increase in CYP3A4 gene expression at 0.5 to 5 uM incubated for 24 hrs by RT-PCR analysis; format: cell-based; method in brief: as §2
HepG2 [7] = assay: Cytotoxicity against human HepG2 cells harbouring CYP2B6-hCAR gene assessed as cell viability at 92 uM incubated for 24 hrs by cell titer-Glo cell viability assay; format: ADME, cell-based; conditions: hepg2, 24 h
[8] = target: T1, Nuclear receptor subfamily 1 group I member 3; assay: Agonist activity at human CAR in human primary hepatocytes assessed as slight increase in CYP2B6 level at 0.5 to 5 uM incubated for 72 hrs by Western blot analysis; format: cell-based
Method in brief: (§3)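 Hepatocytes from liver donor #151, given the same treatments as the mRNA study. CYP2B6 and CYP3A4 protein detected by immunoblotting; representative blots.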

HepG2 [9] = assay: Cytotoxicity against human HepG2 cells harbouring CYP2B6-hCAR gene assessed as reduction in cell viability at >10 uM incubated for 24 hrs by cell titer-Glo cell viability assay; format: ADME, cell-based; conditions: hepg2, 24 h
[10] = target: T1, Nuclear receptor subfamily 1 group I member 3; assay: Agonist activity at human CAR in human primary hepatocytes assessed as increase in CYP2B6 level incubated for 72 hrs by Western blot analysis; format: cell-based; method in brief: as §3
[11] = target: T2, Nuclear receptor subfamily 1 group I member 2; assay: Agonist activity at human PXR in human primary hepatocytes assessed as slight increase in CYP3A4 level at 0.5 to 5 uM incubated for 72 hrs by Western blot analysis; format: cell-based; method in brief: as §3
[12] = target: T1, Nuclear receptor subfamily 1 group I member 3; assay: Agonist activity at human CAR in human primary hepatocytes assessed as increase in CYP2B6 gene expression at 0.5 to 5 uM incubated for 24 hrs by RT-PCR analysis; format: cell-based; method in brief: as §2
[13] = target: T1, Nuclear receptor subfamily 1 group I member 3; assay: Agonist activity at human CAR in human primary hepatocytes assessed as increase in CYP2B6 gene expression at 1 mM incubated for 24 hrs by RT-PCR analysis; format: cell-based; conditions: 1000 µM
Method in brief: (§4)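 Human primary hepatocytes from liver donor HL-#151 were treated with compound at 0.5, 1 or 5 μM, phenobarbital (1 mM), rifampicin (10 μM) or vehicle. CYP2B6 and CYP3A4 mRNA was measured by RT-PCR and normalized against vehicle control. Results are mean ± SD of three independent experiments.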

[14] = target: T2, Nuclear receptor subfamily 1 group I member 2; assay: Agonist activity at human PXR in human primary hepatocytes assessed as increase in CYP3A4 gene expression at 1 mM incubated for 24 hrs by RT-PCR analysis; format: cell-based; conditions: 1000 µM; method in brief: as §4

Structure (SMILES)	EC50 ([1]; read-out: EC50) [µM]	Ratio [2]	Activity (HepG2 [9])	also measured
Clc1ccc(-c2nc3occn3c2/C=N/OCc2ccc(Cl)c(Cl)c2)cc1	0.41	10		EC50 [3]: 1.3 µM; Ratio [4]: 1.3; Activity [5]: Dose-dependent effect; Activity [6]: Active; Activity (HepG2 [7]): Non-Toxic; Activity [8]: Active
Clc1ccc(CO/N=C/c2c(-c3cccc4ccccc34)nc3sccn23)cc1Cl	0.94	2.3	Toxic	
Clc1ccc(CO/N=C/c2c(-c3ccc4ccccc4c3)nc3occn23)c(Cl)c1	1.5	2.3	Toxic	
FC(F)(F)c1ccc(CO/N=C/c2c(-c3ccc4ccccc4c3)nc3occn23)cc1	0.47	6		EC50 [3]: 2 µM; Ratio [4]: 0.85; Activity (HepG2 [7]): Non-Toxic
CC(C)(C)c1ccc(-c2nc3sccn3c2/C=N/OCc2ccc(Cl)c(Cl)c2)cc1	2.4	0.83	Toxic	
Clc1ccccc1CO/N=C/c1c(-c2ccc3ccccc3c2)nc2occn12	1.1	3.5	Toxic	
FC(F)(F)c1ccc(-c2nc3sccn3c2/C=N/OCc2ccc(Cl)c(Cl)c2)cc1	0.88	2.6	Toxic	
Cc1ccc(-c2nc3sccn3c2/C=N/OCc2ccc(Cl)c(Cl)c2)cc1	0.49	5.5	Toxic	
Clc1ccc(CO/N=C/c2c(-c3ccc(C4CCCCC4)cc3)nc3sccn23)cc1Cl	> 100	< 0.03	Toxic	
Clc1ccc(CO/N=C/c2c(-c3ccc4ccccc4c3)nc3sccn23)cc1Cl	0.38	6.1	Toxic	
CC1(C)CCC(C)(C)c2cc(-c3nc4sccn4c3/C=N/OCc3ccc(Cl)c(Cl)c3)ccc21			Toxic	EC50 ([1]; hepg2): Not Active; EC50 [3]: 3.6 µM; Ratio [4]: 0.64
Clc1ccc(CO/N=C/c2c(-c3ccc4ccccc4c3)nc3occn23)cc1	0.99	4.2	Toxic	
Clc1ccc(CO/N=C/c2c(-c3ccccc3)nc3sccn23)cc1Cl	0.58	4	Toxic	
COc1ccc(-c2nc3sccn3c2/C=N/OCc2ccc(Cl)c(Cl)c2)cc1	0.49	4.9	Toxic	
Clc1ccc(CO/N=C/c2c(-c3ccc4ccccc4c3)nc3occn23)cc1Cl	0.37	10		EC50 [3]: 5.9 µM; Ratio [4]: 0.37; Activity [5]: Dose-dependent effect; Activity [6]: Active; Activity [10]: Dose-dependent effect; Activity [11]: Active; Activity (HepG2 [7]): Non-Toxic
Clc1cccc(-c2nc3sccn3c2/C=N/OCc2ccc(Cl)c(Cl)c2)c1	1.1	2.1	Toxic	
CC(C)c1ccc(-c2nc3sccn3c2/C=N/OCc2ccc(Cl)c(Cl)c2)cc1	0.59	5.1	Toxic	
Fc1c(F)c(F)c(CO/N=C/c2c(-c3ccc4ccccc4c3)nc3occn23)c(F)c1F	1.7	1.8	Toxic	
CC(C)(C)c1ccc(CO/N=C/c2c(-c3ccc4ccccc4c3)nc3occn23)cc1	7.9	0.29	Toxic	
Clc1ccc(CO/N=C/c2c(-c3ccc(-c4ccccc4)cc3)nc3sccn23)cc1Cl			Toxic	EC50 ([1]; hepg2): Not Active; EC50 [3]: 57 µM; Ratio [4]: 0.06
Clc1ccc(CO/N=C/c2c(-c3ccc(Br)cc3)nc3sccn23)cc1Cl	0.48	5	Toxic	
Fc1ccc(-c2nc3sccn3c2/C=N/OCc2ccc(Cl)c(Cl)c2)cc1	0.67	3.9	Toxic	
C(=N\OCc1ccccc1)/c1c(-c2ccc3ccccc3c2)nc2occn12	0.84	5.2		EC50 [3]: 7.3 µM; Ratio [4]: 1; Activity (HepG2 [7]): Non-Toxic
COc1ccc(CO/N=C/c2c(-c3ccc4ccccc4c3)nc3occn23)cc1	4.4	0.75	Toxic	
CCc1nc2sccn2c1/C=N/OCc1ccc(Cl)c(Cl)c1	2.6	1.4	Toxic	
C(=N\OC1Cc2ccccc2C1)/c1c(-c2ccc3ccccc3c2)nc2occn12	0.98	3.8	Toxic	
N#Cc1ccc(-c2nc3sccn3c2/C=N/OCc2ccc(Cl)c(Cl)c2)cc1	3.4	0.65	Toxic	
C(=N\OCc1ccc(Oc2ccccc2)cc1)/c1c(-c2ccc3ccccc3c2)nc2occn12			Toxic	EC50 ([1]; hepg2): Not Active; EC50 [3]: 1.1 µM; Ratio [4]: 1.6
Clc1ccc(-c2nc3sccn3c2/C=N/OCc2ccc(Cl)c(Cl)c2)cc1			Toxic	EC50 [3]: 0.99 µM; Activity [12]: Active
CCC1(c2ccccc2)C(=O)NC(=O)NC1=O [PHENOBARBITAL]				Activity [13]: Active; Activity [14]: Active

Reference: ChEMBL document CHEMBL4396920, “DL5050, a Selective Agonist for the Human Constitutive Androstane Receptor” (ACS Med Chem Lett, 2019)
